# Results published in ChEMBL document CHEMBL3351355, “Structure-affinity/activity relationships of 1,4-dioxa-spiro[4.5]decane based ligands at α1 and 5-HT1A receptors” (Eur J Med Chem, 2014).
# What was measured:
# [1] = biological target: T1, Alpha-1A adrenergic receptor (Homo sapiens, UniProt P35348); assay: Displacement of [3H]prazosin from human recombinant alpha1A adrenoceptor expressed in CHO cells after 30 mins by liquid scintillation counting
# T1 sequence (P35348 whole entry): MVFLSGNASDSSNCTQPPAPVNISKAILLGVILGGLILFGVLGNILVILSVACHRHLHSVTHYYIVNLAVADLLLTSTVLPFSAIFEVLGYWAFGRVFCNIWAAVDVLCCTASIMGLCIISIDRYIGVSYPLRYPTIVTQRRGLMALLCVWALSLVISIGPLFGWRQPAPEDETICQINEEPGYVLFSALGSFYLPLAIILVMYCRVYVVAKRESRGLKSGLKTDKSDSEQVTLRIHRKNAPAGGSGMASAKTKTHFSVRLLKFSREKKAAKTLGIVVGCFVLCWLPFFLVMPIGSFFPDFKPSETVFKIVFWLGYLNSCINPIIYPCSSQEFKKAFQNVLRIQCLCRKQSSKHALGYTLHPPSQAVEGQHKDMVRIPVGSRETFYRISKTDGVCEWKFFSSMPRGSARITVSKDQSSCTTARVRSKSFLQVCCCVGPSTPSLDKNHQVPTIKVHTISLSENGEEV
# [2] = biological target: T2, Alpha-1D adrenergic receptor (Rattus norvegicus) (UniProt P23944); assay: Antagonist activity at alpha1D adrenoceptor in Wistar rat thoracic aorta assessed as noradrenaline-induced contractions after 30 mins
# T2 sequence (whole entry): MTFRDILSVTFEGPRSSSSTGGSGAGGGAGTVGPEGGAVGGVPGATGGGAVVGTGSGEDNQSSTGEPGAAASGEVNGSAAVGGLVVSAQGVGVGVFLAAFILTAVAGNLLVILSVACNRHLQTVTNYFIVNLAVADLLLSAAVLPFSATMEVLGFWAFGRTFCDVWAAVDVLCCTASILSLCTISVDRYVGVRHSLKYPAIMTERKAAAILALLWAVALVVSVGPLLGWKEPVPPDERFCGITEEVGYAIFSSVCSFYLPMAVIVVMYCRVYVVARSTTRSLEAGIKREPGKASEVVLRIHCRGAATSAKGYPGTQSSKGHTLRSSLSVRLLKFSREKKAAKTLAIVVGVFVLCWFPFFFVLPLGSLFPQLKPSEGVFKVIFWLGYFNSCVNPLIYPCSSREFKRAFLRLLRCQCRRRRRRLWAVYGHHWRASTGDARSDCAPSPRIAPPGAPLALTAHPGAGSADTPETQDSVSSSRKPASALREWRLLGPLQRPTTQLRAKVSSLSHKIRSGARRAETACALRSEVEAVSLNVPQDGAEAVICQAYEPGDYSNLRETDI
# [3] = biological target: T3, Alpha-1B adrenergic receptor (Rattus norvegicus) (UniProt P15823); assay: Antagonist activity at alpha1B adrenoceptor in Wistar rat spleen assessed as phenylephrine-induced contractions after 30 mins
# T3 sequence (whole entry): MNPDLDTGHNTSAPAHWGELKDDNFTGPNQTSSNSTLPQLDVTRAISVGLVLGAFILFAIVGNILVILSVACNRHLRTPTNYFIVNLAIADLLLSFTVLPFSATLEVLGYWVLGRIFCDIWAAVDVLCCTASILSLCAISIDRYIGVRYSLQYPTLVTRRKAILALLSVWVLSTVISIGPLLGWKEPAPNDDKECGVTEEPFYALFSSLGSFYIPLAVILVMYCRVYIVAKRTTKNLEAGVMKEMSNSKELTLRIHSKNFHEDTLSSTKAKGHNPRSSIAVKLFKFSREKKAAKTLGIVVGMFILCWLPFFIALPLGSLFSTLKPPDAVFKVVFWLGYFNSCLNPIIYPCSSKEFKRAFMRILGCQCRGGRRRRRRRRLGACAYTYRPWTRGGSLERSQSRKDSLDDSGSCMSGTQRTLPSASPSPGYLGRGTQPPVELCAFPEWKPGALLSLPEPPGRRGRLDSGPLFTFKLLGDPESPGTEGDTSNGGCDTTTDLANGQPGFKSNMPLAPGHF
# Summary of the method: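 Spleen strips (bisected longitudinally) in Krebs with 4 µM propranolol, 1 g resting tension, 2 h equilibration. Cumulative phenylephrine curves recorded isometrically at 30 min intervals, the first discarded and the second used as control. Antagonist pre-equilibrated 30 min before a repeat agonist curve.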
# [4] = organism: Rattus norvegicus; assay: Selectivity ratio of Kb for alpha1B adrenoceptor in Wistar rat spleen to Kb for alpha1A adrenoceptor in Wistar rat vas deferans; type: tissue-based
# [5] = biological target: T4, 5-hydroxytryptamine receptor 1A (Homo sapiens) (UniProt P08908); assay: Agonist activity at human recombinant 5-HT1A receptor expressed in HeLa cells after 30 mins by [35S]GTPgammaS binding assay; type: functional, cell-based
# T4 sequence (whole entry): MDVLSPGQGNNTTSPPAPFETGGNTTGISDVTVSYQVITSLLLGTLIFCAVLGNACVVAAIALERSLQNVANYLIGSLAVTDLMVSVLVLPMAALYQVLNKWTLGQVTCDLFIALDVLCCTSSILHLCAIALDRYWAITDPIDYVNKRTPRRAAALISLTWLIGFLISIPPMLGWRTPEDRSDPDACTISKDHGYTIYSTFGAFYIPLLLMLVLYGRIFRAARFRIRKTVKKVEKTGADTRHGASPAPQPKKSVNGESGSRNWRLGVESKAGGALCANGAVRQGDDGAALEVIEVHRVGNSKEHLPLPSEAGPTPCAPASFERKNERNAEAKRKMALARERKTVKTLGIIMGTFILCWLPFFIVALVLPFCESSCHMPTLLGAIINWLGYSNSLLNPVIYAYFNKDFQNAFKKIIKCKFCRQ
# Summary of the method: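 HeLa membranes expressing human 5-HT1A (50–70 µg protein) in 20 mM HEPES, 3 mM MgSO4, 120 mM NaCl pH 7.4 with 30 µM GDP; test drug 0.01 nM–10 µM, 20 min at 30 °C, then 200 pM [35S]GTPγS for 30 min at 30 °C. Nonspecific with 10 µM GTPγS; filtration and scintillation counting. Emax as % of maximal 8-OH-DPAT stimulation; pD2 = −log EC50.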
# [6] = biological target: T4, 5-hydroxytryptamine receptor 1A (Homo sapiens); assay: Agonist activity at human recombinant 5-HT1A receptor expressed in HeLa cells after 30 mins by [35S]GTPgammaS binding assay relative to control; type: functional, cell-based
# Summary of the method: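 HeLa membranes (50–70 µg protein) in 20 mM HEPES, 3 mM MgSO4, 120 mM NaCl, pH 7.4, preincubated 20 min at 30 °C with 30 µM GDP and drug (0.01 nM–10 µM), then 200 pM [35S]GTPγS added for 30 min at 30 °C. Nonspecific binding with 10 µM GTPγS. Filtration and scintillation counting. Data expressed as % increase over basal, 8-OH-DPAT maximum = 100%. Emax and pD2 derived.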
Compound,Ki [1],pKb [2],pKb [3],Ratio [4],pD2 [5],Emax [6]
COc1ccccc1N1CCN(CC2COC3(CCN(C(=O)C(F)(F)F)CC3)O2)CC1 (configuration not stated),> 1000 nM,7.5,8,10.7,,
COc1ccccc1N1CCN(CC2COC3(CCCCC3)O2)CC1 (configuration not stated),,7.88,6.72,0.87,8.61,48%
COc1ccccc1N1CCN(CC2COC3(CCS(=O)(=O)CC3)O2)CC1 (configuration not stated),9.77 nM,7.2,7.66,2.09,,
COc1ccccc1N1CCN(CC2COC3(CCN(C(=O)C4CCCCC4)CC3)O2)CC1 (configuration not stated),30.9 nM,7.02,7.33,2.4,7.29,33%
COc1ccccc1N1CCN(CC2COC3(CCN(C(=O)c4ccccc4)CC3)O2)CC1 (configuration not stated),10.7 nM,7.45,8.19,3.02,,
COc1ccccc1N1CCN(CC2COC3(CCN(c4ccccc4)CC3)O2)CC1 (configuration not stated),6.46 nM,7.43,7.56,0.6,7.14,42%
COc1ccccc1N1CCN(CC2COC3(CCSCC3)O2)CC1 (configuration not stated),8.51 nM,6.84,7.63,1.07,7.48,36%
COc1ccccc1N1CCN(CC2COC3(CCN(c4ccccn4)CC3)O2)CC1 (configuration not stated),17.8 nM,6.87,7.86,1.7,6.49,41%
COc1ccccc1N1CCN(CC2COC3(CCN(C(=O)c4ccc(C(F)(F)F)cc4)CC3)O2)CC1 (configuration not stated),10.2 nM,7.29,8.33,3.47,,
COc1ccccc1N1CCN(CC2COC3(CCN(S(=O)(=O)c4ccc(Cl)cc4)CC3)O2)CC1 (configuration not stated),6.46 nM,7.37,7.36,1.32,,
COc1ccccc1N1CCN(CC2COC3(CCN(S(=O)(=O)c4ccc([N+](=O)[O-])cc4)CC3)O2)CC1 (configuration not stated),5.25 nM,8.02,7.75,1.02,7.65,37%
COc1ccccc1N1CCN(CC2COC3(CCN(S(=O)(=O)c4ccc(C)cc4)CC3)O2)CC1 (configuration not stated),4.57 nM,6.96,7.91,3.23,7.33,28%
COc1ccccc1N1CCN(CC2COC3(CCN(S(=O)(=O)c4cccs4)CC3)O2)CC1 (configuration not stated),7.94 nM,7.27,8.05,3.89,,
COc1ccccc1N1CCN(CC2COC3(CCN(Cc4ccccc4)CC3)O2)CC1 (configuration not stated),6.76 nM,8.6,7.18,0.29,7.21,45%
COc1ccccc1N1CCN(CC2COC3(CCN(S(=O)(=O)c4ccccc4)CC3)O2)CC1 (configuration not stated),7.94 nM,7.05,7.94,2.88,,
COc1ccccc1N1CCN(CC2COC3(CCN(C(C)=O)CC3)O2)CC1 (configuration not stated),60.3 nM,6.48,7.72,3.55,,
COc1ccccc1N1CCN(CC2COC3(CCN(C(=O)Nc4ccccc4)CC3)O2)CC1 (configuration not stated),12 nM,7.26,8.18,9.12,7.22,28%
CCCCNC(=O)N1CCC2(CC1)OCC(CN1CCN(c3ccccc3OC)CC1)O2 (configuration not stated),20 nM,7.29,7.4,1.04,6.53,30%
COc1ccccc1N1CCN(CC2COC3(CCN(S(=O)(=O)c4cccc([N+](=O)[O-])c4)CC3)O2)CC1 (configuration not stated),3.02 nM,7.98,8.14,1.48,,
COc1ccccc1N1CCN(CC2COC3(CCOCC3)O2)CC1 (configuration not stated),17 nM,7.33,7.17,0.41,6.82,31%
COc1ccccc1N1CCN(CC2COC3(CCN(S(C)(=O)=O)CC3)O2)CC1 (configuration not stated),18.6 nM,7.18,7.46,1.12,,
COc1ccccc1N1CCN(CC2COC3(CCN(S(=O)(=O)c4ccc(OC(F)(F)F)cc4)CC3)O2)CC1 (configuration not stated),8.91 nM,7.37,7.74,5.75,,
COc1ccccc1N1CCN(CC2COC3(CCN(C(=O)c4ccco4)CC3)O2)CC1 (configuration not stated),21.4 nM,7.38,7.69,1.82,7.12,33%
COc1ccccc1N1CCN(CC2COC3(CCN(C(=O)C4CCCN4)CC3)O2)CC1 (configuration not stated),11.7 nM,6.71,7.86,2.69,,
COc1ccccc1N1CCN(CC2COC3(CCN(C(=O)NC(C)(C)C)CC3)O2)CC1 (configuration not stated),12.6 nM,6.53,7.42,0.61,,
COc1ccccc1N1CCN(CC2COC3(CCNCC3)O2)CC1 (configuration not stated),49 nM,6.89,7.78,1.09,,
